Results reported in ChEMBL document CHEMBL3576780, “Effects of resveratrol on benign prostatic hyperplasia by the regulation of inflammatory and apoptotic proteins” (2015).
The source made the active and inactive calls.

Legend:
Format in all cases: functional, organism-based
Rattus norvegicus [1] = experiment: Reduction in prostate weight in BPH-induced Sprague-Dawley rat model at 5 mg/kg, po daily for 4 weeks in presence testosterone propionate of 10 mg/kg, intramuscular injection for 4 weeks; settings: Prostate gland
Rattus norvegicus [2] = experiment: Reduction in proliferating cell nuclear antigen expression in prostate tissue in BPH-induced Sprague-Dawley rat model at 5 mg/kg, po daily for 4 weeks by Western blot analysis
Rattus norvegicus [3] = experiment: Increase in Bax expression in prostate tissue in BPH-induced Sprague-Dawley rat model at 1 mg/kg, ip daily for 4 weeks by Western blot analysis; settings: Prostate gland
In short: (§1)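 Prostate homogenized in lysis buffer, 30 μg protein run on SDS-PAGE, PVDF blot, antibody probing, ECL detection, β-actin internal control, densitometry. Mean ± SEM, n = 6 rats/group; one-way ANOVA with Dunnett's test.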

Rattus norvegicus [4] = experiment: Reduction in COX2 expression in prostate tissue in BPH-induced Sprague-Dawley rat model at 1 mg/kg, ip daily for 4 weeks by Western blot analysis; settings: Prostate gland; in short: as §1
Rattus norvegicus [5] = experiment: Reduction in thickness of epithelium tissue in prostate tissue in BPH-induced Sprague-Dawley rat model at 1 mg/kg, ip daily for 4 weeks by Hematoxylin and eosin staining based microscopy; settings: Prostate gland
In short: (§2)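 Prostates fixed in 4% buffered formalin, paraffin embedded, cut at 4 μm, stained with H&E and imaged at original magnification 40×. Epithelial thickness measured by pathologists. Rats received testosterone propionate 10 mg/kg im daily for 4 weeks with daily treatment; n = 6 per group.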

Rattus norvegicus [6] = experiment: Reduction in Bcl2 expression in prostate tissue in BPH-induced Sprague-Dawley rat model at 1 mg/kg, ip daily for 4 weeks by Western blot analysis; settings: Prostate gland
Rattus norvegicus [7] = experiment: Reduction in Bcl-xL expression in prostate tissue in BPH-induced Sprague-Dawley rat model at 1 mg/kg, ip daily for 4 weeks by Western blot analysis; settings: Prostate gland; in short: as §1
Rattus norvegicus [8] = experiment: Reduction in prostate cell proliferation and gland development in BPH-induced Sprague-Dawley rat model at 1 mg/kg, ip daily for 4 weeks by Hematoxylin and eosin staining based microscopy; in short: as §2
Rattus norvegicus [9] = experiment: Reduction in PARP1 expression in prostate tissue in BPH-induced Sprague-Dawley rat model at 1 mg/kg, ip daily for 4 weeks by Western blot analysis; settings: Prostate gland; in short: as §1
Rattus norvegicus [10] = experiment: Reduction in 5alpha-reductase mRNA level in prostate tissue in BPH-induced Sprague-Dawley rat model at 1 mg/kg, ip daily for 4 weeks by quantitative real-time PCR analysis; settings: Prostate gland
In short: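 Prostate tissue 5α-reductase 2 mRNA quantified by real-time PCR in male Sprague-Dawley rats given testosterone propionate 10 mg/kg im daily for 4 weeks plus daily treatment; mean ± SEM, n = 6 rats/group.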

Rattus norvegicus [11] = experiment: Reduction in iNOS expression in prostate tissue in BPH-induced Sprague-Dawley rat model at 1 mg/kg, ip daily for 4 weeks by Western blot analysis; settings: Prostate gland
Rattus norvegicus [12] = experiment: Reduction in proliferating cell nuclear antigen in prostate tissue expression in BPH-induced Sprague-Dawley rat model at 1 mg/kg, ip daily for 4 weeks by Western blot analysis; in short: as §1
Rattus norvegicus [13] = experiment: Reduction in Bcl2 to Bax ratio in prostate tissue in BPH-induced Sprague-Dawley rat model at 1 mg/kg, ip daily for 4 weeks by Western blot analysis; settings: Prostate gland
In short: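 Male Sprague-Dawley rats, BPH induced by daily im testosterone propionate 10 mg/kg for 4 weeks with daily dosing. Prostate lysate (30 μg protein) Western blotted; Bax and Bcl-2 band densities normalized to β-actin and expressed as Bax/Bcl-2 ratio. Mean ± SEM, n = 6 rats/group.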

Rattus norvegicus [14] = experiment: Reduction in procaspase 3 expression in prostate tissue in BPH-induced Sprague-Dawley rat model at 1 mg/kg, ip daily for 4 weeks by Western blot analysis; settings: Prostate gland; in short: as §1
Rattus norvegicus [15] = experiment: Reduction in prostate weight in BPH-induced Sprague-Dawley rat model at 1 mg/kg, ip daily for 4 weeks in presence testosterone propionate of 10 mg/kg, intramuscular injection for 4 weeks; settings: Prostate gland

Measured: inhibition

CC(C)(C)NC(=O)[C@H]1CC[C@H]2[C@@H]3CC[C@H]4NC(=O)C=C[C@]4(C)[C@H]3CC[C@]12C
active: Rattus norvegicus [1] | Rattus norvegicus [2]

Oc1ccc(/C=C/c2cc(O)cc(O)c2)cc1
not listed: Rattus norvegicus [1] | Rattus norvegicus [2]
active: all other assays above
